The source made the active and inactive calls. The calls are words filed in the database; no cut-off is given here.
Columns and labels:
[1] = target: RAF proto-oncogene serine/threonine-protein kinase (Homo sapiens) (UniProt P04049); assay: Inhibition of c-RAF (unknown origin) at 10 uM
How it was run: (§1)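 Cell-free kinase profiling was run as a standard 33P-ATP-based in vitro kinase assay.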

[2] = target: Proto-oncogene tyrosine-protein kinase Src (Homo sapiens) (UniProt P12931); assay: Inhibition of cSRC (unknown origin) at 10 uM; how it was run: as §1
MDA-MB-231 [3] = assay: Induction of cAMP level in human MDA-MB-231 cells at 0.1 to 25 uM in presence of forskolin; format: functional, cell-based
How it was run: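 MDA-MB-231 cells serum-starved for 4 h, treated with 500μM IBMX for 30 min, then exposed to compound for a further 30 min. Cellular cAMP read by HTRF kit.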

MDA-MB-231 [4] = assay: Induction of apoptosis in human […] cells assessed as caspase 9 activation at 2.5 to 7.5 uM by Caspase-Glo assay; format: functional, cell-based
How it was run: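 Caspase-8, -9 and -3 activities measured with Caspase-Glo 8, 9 and 3 kits; mean ± SEM from three independent experiments.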

[5] = target: Epidermal growth factor receptor (Homo sapiens) (UniProt P00533); assay: Inhibition of EGF-induced EGFR phosphorylation at Tyr845 in human MDA-MB-231 cells at 1 uM by ELISA; format: cell-based
How it was run: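 MDA-MB-231 cells pretreated 1 h in serum-free medium, then EGF-stimulated for 15 min and lysed. Equal lysate protein (Bradford) assayed by ELISA kits for p-EGFR (Tyr1068, Tyr845, Tyr1173) and p-HER2. Absorbance read at 450 nm, normalized to total EGFR or HER2.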

MDA-MB-231 [6] = assay: Antiinvasion activity in human MDA-MB-231 cells assessed as inhibition of FBS-induced cell invaded to matrigel coated invasion chamber at 1 uM after 24 hrs by Transwell invasion assay; format: functional, cell-based
MDA-MB-231 [7] = assay: Inhibition of MMP9 expression in human MDA-MB-231 cells at 1 uM after 24 hrs by qPCR analysis; format: functional, cell-based
How it was run: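 MDA-MB-231 cells treated at 1µM. Transcript levels measured by qPCR with GAPDH as internal control.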

MCF7 [8] = assay: Induction of apoptosis in human MCF7 cells xenografted in NIH-3 mouse assessed as decrease in cyclin D1 in tumor at 16 mg/kg, po for 25 days by qPCR; format: functional, organism-based; parameters: dose 16 mg/kg
MCF7 [9] = assay: Inhibition of VEGF expression in human MCF7 cells at 5 uM by ELISA; format: functional, cell-based
MDA-MB-231 [10] = assay: Inhibition of IGF1 expression in human MDA-MB-231 cells at 5 uM by ELISA; format: functional, cell-based
[11] = target: T1, Signal transducer and activator of transcription 1-alpha/beta (Homo sapiens) (UniProt P42224); assay: Inhibition of EGF-induced STAT1 phosphorylation in human MDA-MB-231 cells at 1 uM by ELISA; format: cell-based
T1 sequence (whole entry): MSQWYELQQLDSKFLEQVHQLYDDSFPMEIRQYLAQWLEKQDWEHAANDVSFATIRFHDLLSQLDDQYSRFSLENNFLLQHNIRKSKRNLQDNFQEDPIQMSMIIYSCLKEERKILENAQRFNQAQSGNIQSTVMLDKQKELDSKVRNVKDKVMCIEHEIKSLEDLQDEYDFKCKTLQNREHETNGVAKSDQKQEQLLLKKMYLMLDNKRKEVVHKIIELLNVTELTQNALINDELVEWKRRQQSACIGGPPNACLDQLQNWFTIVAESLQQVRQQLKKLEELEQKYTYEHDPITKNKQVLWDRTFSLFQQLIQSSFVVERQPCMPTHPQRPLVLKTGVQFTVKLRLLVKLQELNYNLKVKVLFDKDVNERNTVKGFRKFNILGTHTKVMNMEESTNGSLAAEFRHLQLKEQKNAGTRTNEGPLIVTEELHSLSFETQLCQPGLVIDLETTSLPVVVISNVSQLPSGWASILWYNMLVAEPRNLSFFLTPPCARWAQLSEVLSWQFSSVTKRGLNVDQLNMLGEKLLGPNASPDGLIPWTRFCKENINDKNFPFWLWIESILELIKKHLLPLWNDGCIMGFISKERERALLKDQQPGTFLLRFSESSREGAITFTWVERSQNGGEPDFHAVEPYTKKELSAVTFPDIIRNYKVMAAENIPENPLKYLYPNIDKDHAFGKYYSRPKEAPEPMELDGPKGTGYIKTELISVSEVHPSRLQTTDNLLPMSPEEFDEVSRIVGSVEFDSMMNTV

[12] = target: T2, Mitogen-activated protein kinase; ERK1/ERK2 (Homo sapiens) (UniProt P27361+P28482); assay: Inhibition of basal level ERK1/2 phosphorylation in human MCF7 cells at 1 uM by ELISA; format: cell-based
[13] = target: T2, Mitogen-activated protein kinase; ERK1/ERK2 (Homo sapiens); assay: Inhibition of basal level ERK1/2 phosphorylation in human MDA-MB-231 cells at 1 uM by ELISA; format: cell-based
[14] = target: T1, Signal transducer and activator of transcription 1-alpha/beta (Homo sapiens); assay: Inhibition of basal level STAT1 phosphorylation in human MCF7 cells at 1 uM by ELISA; format: cell-based
MDA-MB-231 [15] = assay: Inhibition of basal cell migration in human MDA-MB-231 cells assessed as […] at 1 uM after 24 hrs by wound healing assay; format: functional, cell-based
[16] = target: Epidermal growth factor receptor (Homo sapiens) (UniProt P00533); assay: Inhibition of EGFR (unknown origin) at 10 uM
SW-620 = assay: Antiproliferative activity against human SW620 cells after 24 hrs by MTT assay; format: functional, cell-based; details: SW-620, 24 h
How it was run: (§2)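 MTT viability: cells seeded at 1×10^4 per well in DMEM with 10% FBS, left to adhere overnight, then serum-starved 4 h. Compounds were given at a range of doses, with 0.1% DMSO vehicle as control. EC50 was taken from dose-response curves spanning 100nM-50µM. Data are mean ± SEM from at least three independent experiments.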

[17] = Antiproliferative activity against human DLD1 cells after 24 hrs by MTT assay; format: functional, cell-based; details: DLD-1, 24 h; how it was run: as §2
MCF7 [18] = assay: Antiproliferative activity against human ER-negative MCF7 cells after 72 hrs by MTT assay; format: functional, cell-based; details: MCF7, 72 h
MCF7 [19] = assay: Cell cycle arrest in human […] cells assessed as accumulation at G2 phase at 7.5 uM by propidium iodide staining by FACS analysis (reference value: 10.96%); format: functional
MDA-MB-231 [20] = assay: Cell cycle arrest in human […] cells assessed as accumulation at S phase at 2.5 uM by propidium iodide staining by FACS analysis (reference value: 13.72%); format: functional
MDA-MB-231 [21] = assay: Cell cycle arrest in human […] cells assessed as accumulation at G1 phase at 5 uM by propidium iodide staining by FACS analysis (reference value: 63.74%); format: functional
MDA-MB-231 [22] = assay: Cell cycle arrest in human […] cells assessed as accumulation at subG1 phase at 5 uM by propidium iodide staining by FACS analysis (reference value: 0.3%); format: functional
MDA-MB-231 [23] = assay: Cell cycle arrest in human […] cells assessed as accumulation at S phase at 7.5 uM by propidium iodide staining by FACS analysis (reference value: 13.72%); format: functional
MDA-MB-231 [24] = assay: Cell cycle arrest in human […] cells assessed as accumulation at subG1 phase at 7.5 uM by propidium iodide staining by FACS analysis (reference value: 0.3%); format: functional

T2 sequence (P27361 whole entry, looked up): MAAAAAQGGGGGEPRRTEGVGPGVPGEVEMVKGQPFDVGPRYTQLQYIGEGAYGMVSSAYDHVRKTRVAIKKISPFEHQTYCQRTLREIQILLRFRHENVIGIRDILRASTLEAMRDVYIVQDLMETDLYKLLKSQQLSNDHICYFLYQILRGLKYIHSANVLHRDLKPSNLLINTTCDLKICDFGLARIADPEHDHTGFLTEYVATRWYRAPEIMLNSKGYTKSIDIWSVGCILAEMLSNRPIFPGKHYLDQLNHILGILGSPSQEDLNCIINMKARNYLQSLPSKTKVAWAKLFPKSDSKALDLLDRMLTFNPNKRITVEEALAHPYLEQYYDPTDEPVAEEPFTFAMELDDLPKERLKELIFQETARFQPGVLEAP
T2 sequence (P28482 whole entry, looked up): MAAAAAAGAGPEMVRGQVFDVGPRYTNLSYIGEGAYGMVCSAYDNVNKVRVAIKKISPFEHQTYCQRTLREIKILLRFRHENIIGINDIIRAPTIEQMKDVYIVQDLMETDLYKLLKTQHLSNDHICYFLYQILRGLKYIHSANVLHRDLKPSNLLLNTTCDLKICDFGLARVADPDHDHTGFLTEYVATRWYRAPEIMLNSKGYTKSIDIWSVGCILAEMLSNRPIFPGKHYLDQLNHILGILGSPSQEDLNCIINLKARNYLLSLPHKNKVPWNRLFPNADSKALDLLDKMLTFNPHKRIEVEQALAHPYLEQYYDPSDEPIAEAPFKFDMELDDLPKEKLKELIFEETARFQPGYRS
Chain of Epidermal growth factor receptor (Homo sapiens) (P00533 whole entry): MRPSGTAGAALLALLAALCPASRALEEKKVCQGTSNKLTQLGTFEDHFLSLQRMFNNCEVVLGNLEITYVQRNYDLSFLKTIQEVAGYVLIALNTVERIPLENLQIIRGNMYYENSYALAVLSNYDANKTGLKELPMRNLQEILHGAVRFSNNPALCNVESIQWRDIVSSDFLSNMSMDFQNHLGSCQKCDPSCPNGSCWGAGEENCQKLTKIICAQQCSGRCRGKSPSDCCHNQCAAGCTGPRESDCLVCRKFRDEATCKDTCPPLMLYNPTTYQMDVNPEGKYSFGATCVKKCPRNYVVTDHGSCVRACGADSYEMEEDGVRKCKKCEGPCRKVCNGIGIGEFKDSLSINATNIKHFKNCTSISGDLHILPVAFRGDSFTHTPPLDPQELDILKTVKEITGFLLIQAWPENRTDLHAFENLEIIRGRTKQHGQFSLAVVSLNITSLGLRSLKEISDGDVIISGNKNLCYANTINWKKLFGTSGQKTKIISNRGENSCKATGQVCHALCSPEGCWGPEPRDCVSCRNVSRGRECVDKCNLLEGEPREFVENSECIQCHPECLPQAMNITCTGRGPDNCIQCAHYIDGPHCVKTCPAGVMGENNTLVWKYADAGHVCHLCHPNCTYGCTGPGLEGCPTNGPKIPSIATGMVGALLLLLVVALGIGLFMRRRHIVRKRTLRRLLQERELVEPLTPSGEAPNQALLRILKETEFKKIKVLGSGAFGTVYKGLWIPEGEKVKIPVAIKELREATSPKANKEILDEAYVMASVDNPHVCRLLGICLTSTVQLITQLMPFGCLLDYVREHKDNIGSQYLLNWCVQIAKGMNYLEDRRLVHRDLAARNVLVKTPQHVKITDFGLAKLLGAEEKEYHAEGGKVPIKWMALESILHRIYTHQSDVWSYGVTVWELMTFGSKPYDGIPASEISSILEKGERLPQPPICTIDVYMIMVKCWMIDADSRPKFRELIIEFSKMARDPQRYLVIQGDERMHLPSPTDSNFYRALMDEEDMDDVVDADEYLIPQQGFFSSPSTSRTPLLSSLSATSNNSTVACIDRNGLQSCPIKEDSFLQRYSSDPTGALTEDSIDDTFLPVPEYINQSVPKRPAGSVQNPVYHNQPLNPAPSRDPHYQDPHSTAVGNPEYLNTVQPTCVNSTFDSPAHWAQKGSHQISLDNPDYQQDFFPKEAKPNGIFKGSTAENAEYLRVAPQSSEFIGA
Chain of Proto-oncogene tyrosine-protein kinase Src (Homo sapiens) (P12931 2-536 limits assumed): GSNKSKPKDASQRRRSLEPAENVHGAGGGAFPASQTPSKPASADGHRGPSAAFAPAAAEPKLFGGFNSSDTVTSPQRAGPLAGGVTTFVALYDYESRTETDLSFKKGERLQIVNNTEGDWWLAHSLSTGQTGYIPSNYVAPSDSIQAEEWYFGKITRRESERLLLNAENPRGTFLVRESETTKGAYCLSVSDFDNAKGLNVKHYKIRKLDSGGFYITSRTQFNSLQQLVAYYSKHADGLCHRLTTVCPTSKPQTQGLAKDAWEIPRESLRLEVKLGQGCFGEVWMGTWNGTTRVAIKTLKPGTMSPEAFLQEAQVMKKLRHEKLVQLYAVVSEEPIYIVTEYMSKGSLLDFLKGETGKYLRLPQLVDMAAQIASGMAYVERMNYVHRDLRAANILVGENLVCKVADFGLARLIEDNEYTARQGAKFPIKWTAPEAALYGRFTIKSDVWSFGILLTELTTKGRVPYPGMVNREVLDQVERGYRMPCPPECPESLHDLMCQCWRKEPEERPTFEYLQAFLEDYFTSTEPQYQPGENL
Chain of RAF proto-oncogene serine/threonine-protein kinase (Homo sapiens) (P04049 whole entry): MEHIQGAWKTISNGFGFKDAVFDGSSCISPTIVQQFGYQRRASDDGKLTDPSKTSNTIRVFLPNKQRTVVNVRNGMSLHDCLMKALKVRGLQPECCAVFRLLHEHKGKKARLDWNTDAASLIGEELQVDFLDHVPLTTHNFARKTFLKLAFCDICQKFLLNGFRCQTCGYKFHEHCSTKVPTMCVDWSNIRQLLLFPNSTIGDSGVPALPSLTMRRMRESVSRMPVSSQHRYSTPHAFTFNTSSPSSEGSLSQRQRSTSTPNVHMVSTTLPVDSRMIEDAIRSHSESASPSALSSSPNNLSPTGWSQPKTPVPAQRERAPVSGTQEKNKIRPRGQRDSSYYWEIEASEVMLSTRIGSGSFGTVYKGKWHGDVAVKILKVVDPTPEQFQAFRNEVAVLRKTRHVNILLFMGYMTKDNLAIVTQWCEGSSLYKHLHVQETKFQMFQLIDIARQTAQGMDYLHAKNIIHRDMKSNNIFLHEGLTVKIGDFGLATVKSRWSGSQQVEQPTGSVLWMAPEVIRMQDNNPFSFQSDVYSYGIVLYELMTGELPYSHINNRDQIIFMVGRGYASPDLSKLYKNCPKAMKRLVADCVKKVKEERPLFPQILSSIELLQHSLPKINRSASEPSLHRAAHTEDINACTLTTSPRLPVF

SMILES: CCN(CC)CCO/N=C(\c1ccc(SC)cc1)c1cccc2ccccc12
- inhibition [1]: inactive
- inhibition [2]: inactive
- Activity (MDA-MB-231 [3]): Active
- Activity (MDA-MB-231 [4]): Active
- inhibition [5]: Active
- Activity (MDA-MB-231 [6]): Active
- inhibition (MDA-MB-231 [7]): Active
- Activity (MCF7 [8]): Active
- inhibition (MCF7 [9]): inactive
- inhibition (MDA-MB-231 [10]): inactive
- inhibition [11]: inactive
- inhibition [12]: Active
- inhibition [13]: Active
- inhibition [14]: inactive
- inhibition (MDA-MB-231 [15]): Active
- inhibition [16]: inactive

SMILES: CCN(CC)CCO/N=C(\c1ccc(SC)cc1)c1cccc2ccccc12.O=C(O)C(=O)O
- EC50 (SW-620): 8.78 µM
- EC50 [17]: 15.6 µM
- EC50 (MCF7 [18]): 3 µM
- Activity (MCF7 [19]): 13.98%
- Activity (MDA-MB-231 [20]): 13.65%
- Activity (MDA-MB-231 [21]): 88%
- Activity (MDA-MB-231 [22]): 0.9%
- Activity (MDA-MB-231 [23]): 2.74%
- Activity (MDA-MB-231 [24]): 0.8%

— ChEMBL document CHEMBL3352791, “Thioaryl naphthylmethanone oxime ether analogs as novel anticancer agents” (J Med Chem, 2014)
